Data on eleven molecules can be found in paper PMC3304101 (Journal of Medicinal Chemistry, 2010).

What is called IC50 is the midpoint of a concentration-inhibition curve. Broadly, the half-life is how long it takes for the measured level to halve. Read a high half-life as slow loss. The Km is the substrate concentration at which the rate is half of its maximum. Usually Vmax stands for the rate approached at saturating substrate. Usually kcat stands for the number of substrate molecules converted per active site and unit of time at saturation. One may read the kcat/Km as the second-order rate constant that governs catalysis at low substrate concentration.

Where a name gives a salt, the structure may show the parent alone. Read-outs that look alike come from different tables or passages of the source.

The target of data set [1] is T1, hPEPT1 (Homo sapiens, UniProt P46059).
T1 sequence (P46059 1-708): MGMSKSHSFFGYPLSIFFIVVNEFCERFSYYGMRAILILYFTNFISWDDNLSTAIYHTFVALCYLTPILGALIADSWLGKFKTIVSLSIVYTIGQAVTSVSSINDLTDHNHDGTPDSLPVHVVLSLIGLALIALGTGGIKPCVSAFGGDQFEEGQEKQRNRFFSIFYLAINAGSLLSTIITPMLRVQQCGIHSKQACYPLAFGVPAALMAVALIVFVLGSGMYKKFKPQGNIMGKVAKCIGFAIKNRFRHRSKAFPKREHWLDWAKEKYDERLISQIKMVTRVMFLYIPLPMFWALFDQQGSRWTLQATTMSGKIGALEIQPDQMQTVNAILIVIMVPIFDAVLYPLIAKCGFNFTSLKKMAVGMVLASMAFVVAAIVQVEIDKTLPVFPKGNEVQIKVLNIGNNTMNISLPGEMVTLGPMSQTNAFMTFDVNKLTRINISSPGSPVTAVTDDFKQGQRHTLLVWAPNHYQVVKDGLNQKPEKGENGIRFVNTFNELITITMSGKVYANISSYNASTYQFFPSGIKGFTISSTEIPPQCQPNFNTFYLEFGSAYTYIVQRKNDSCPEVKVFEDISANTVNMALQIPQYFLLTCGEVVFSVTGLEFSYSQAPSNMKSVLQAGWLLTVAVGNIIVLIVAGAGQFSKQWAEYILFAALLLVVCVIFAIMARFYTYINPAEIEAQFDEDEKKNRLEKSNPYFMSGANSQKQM
Description: [3H]Gly-Sar uptake inhibition in HeLa/hPEPT1 cells. It counts as cell-based. In a few lines:
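HeLa cells infected with hPEPT1 adenovirus 3 days before assay. Incubated 30 min at 37 °C in pH 6.0 MES uptake buffer with 10 μM Gly-Sar (0.1 μM [3H]) plus 0.05–5 mM test compound. Washed three times ice-cold, lysed in 0.1% SDS, scintillation counted. IC50 by nonlinear fitting; n=4.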

For data set [2] the following is noted: cited from earlier work.
Data set [3] is described as follows: Hydrolysis in pH 7.4 phosphate buffer. It counts as physicochemical. A digest of the protocol: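 Test compound (200 mM DMSO stock) in 10 mM phosphate buffer, pH 7.4, at 37 °C. Sampled at 0, 5, 10, 30, 60 and 120 min, quenched in 0.1% TFA, HPLC. Pseudo-first-order k from ln(remaining) vs time; t1/2=0.693/k; triplicate.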
The test system of data set [4] is HeLa cells. Put plainly: Direct uptake in normal HeLa cells. It counts as cell-based. As to conditions: 1 mM test compound, pH 6.0, 60 min. A digest of the protocol:
(§1)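 HeLa cells grown 5 days in 12-well plates; the hPEPT1 set was infected with hPEPT1 adenovirus 3 days before, and uninfected HeLa served as control. After a wash and 15 min preincubation in uptake buffer (pH 6.0, MES) at 37 °C, cells took 1 mM test compound for 60 min at 37 °C. Then washed ice-cold, sonicated, TFA-precipitated (7% final), HPLC; protein measured by DC assay; triplicate.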

Data set [5] has as its system HeLa/hPEPT1 cells. Description: Direct uptake in HeLa/hPEPT1 cells. As to conditions: for remaining in donor solution after 1 h: direct uptake study, HeLa/hPEPT1 and normal HeLa cells. It counts as cell-based, human. In a few lines: as §1
Data set [6] is described as follows: Hydrolysis in pH 6.0 uptake buffer. It counts as physicochemical. As to conditions: 37 °C, * no area decrease detected in HPLC after 2 h, ** less than 5% decrease after 2 h.
Data set [7] relates to HeLa cell homogenates. Put plainly: Hydrolysis in HeLa cell homogenates. It counts as in vitro ADME. As to conditions: 500 μg/mL protein, 37 °C; * no area decrease detected in HPLC after 2 h.
For data set [8], the system named is rat jejunum. Put plainly: In situ single-pass rat jejunum perfusion. It counts as in vivo. As to conditions: 0.1 mM, pH 6.5, compared to co-perfused metoprolol; result in words (Figure 3). In a few lines:
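Male Wistar rats, 250–280 g, fasted 12–18 h, anesthetized i.m. with ketamine-xylazine; ~10 cm jejunal segment cannulated in situ at 37 °C. Perfused at 0.2 mL/min with pH 6.5 MES buffer containing 0.1 mM test compound, 0.4 mg/mL metoprolol and phenol red. Samples every 10 min for 1 h after 1 h steady state; HPLC. […], outlet corrected by phenol red; n=4.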

The subject of data set [9] is Caco-2 cell homogenates. Put plainly: Hydrolysis in Caco-2 cell homogenates. It counts as in vitro ADME. As to conditions: 500 μg/mL protein, 37 °C; * no area decrease detected in HPLC after 2 h.
Data set [10] relates to Caco-2 monolayers. Description: Caco-2 monolayer permeability study. It counts as in vitro ADME. The following applies: for Apparent apical-to-basolateral permeability coefficient (Papp): 200 μM, apical pH 6.0, basolateral pH 7.5, result in words (Figure 1). In a few lines:
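Caco-2 cells grown on collagen-coated 3.0 μm-pore transwell inserts and used 22–23 days post-seeding; TEER checked before and after. After 15 min preincubation at 37 °C, apical MES buffer (pH 6.0) replaced with 200 μM test compound, basolateral HEPES buffer (pH 7.5). Basolateral aliquots taken at set intervals and replaced with fresh buffer; HPLC. Papp=(1/C0A)(dQ/dt), steady-state rate; triplicate.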

Substrate in data set [11]: CC(C)[C@H](N)C(=O)OCCOCn1cnc2c(=O)[nH]c(N)nc21
Description: hVACVase-mediated hydrolysis. It counts as biochemical, human. As to conditions: other: recombinant hVACVase, 50 mM HEPES pH 7.4, 37 °C.

Substrate in data set [12]: CC(C)[C@H](N)C(=O)OCc1cccc(NC(=N)N)c1
Put plainly: hVACVase-mediated hydrolysis. It counts as biochemical, human. The following applies: other: recombinant hVACVase, 50 mM HEPES pH 7.4, 37 °C.

Substrate in data set [13]: CC[C@H](C)[C@H](N)C(=O)OCc1cccc(N=C(N)N)c1
Description: hVACVase-mediated hydrolysis. It counts as biochemical, human. The following applies: other: recombinant hVACVase, 50 mM HEPES pH 7.4, 37 °C.

Substrate in data set [14]: NC(N)=Nc1cccc(COC(=O)[C@@H](N)Cc2ccccc2)c1
Put plainly: hVACVase-mediated hydrolysis. As to conditions: other: recombinant hVACVase, 50 mM HEPES pH 7.4, 37 °C. It counts as biochemical, human.

`N[C@@H](Cc1ccccc1)C(=O)OCc1ccccc1` [Phe-OBz, L-phenylalanine benzyl ester hydrochloride]: the concentration for half-maximal inhibition (IC50) in [1] was greater than 3000 µM.
On to `CC(=O)N[C@H]1[C@H]([C@H](O)[C@H](O)CO)OC(C(=O)O)=C[C@@H]1N=C(N)N` [zanamivir], for which the oral bioavailability entry in [2] (result in words) is “low oral bioavailability”.
Molecule `CC(C)[C@H](N)C(=O)OCCOCn1cnc2c(=O)nc(N)[nH]c21` [valacyclovir] registered a half-life at 200 µM in [3] (phosphate buffer, pH 7.4) of 13.8 ± 0.417 h. Further, the oral bioavailability result in data set [2] is “more than 50%”. Besides, in [4], the “uptake, HeLa cells” value was less than 0.2 nmol/mg in 60 min. Besides, in data set [5], the “remaining in donor solution after 1 h” value is reported as greater than 95%. Besides, the hPEPT1/control in [5] (ratio of uptake in HeLa/hPEPT1 cells to uptake in normal HeLa cells (fold)) is greater than 25. Further, the “Half-lives, pH 6 buffer” value in data set [6] is reported as “stable ^*”.
Regarding `CC[C@H](C)[C@H](N)C(=O)OCc1ccccc1` [Ile-OBz, L-Isoleucine benzyl ester 4-toluenesulfonate salt], the half-maximal inhibitory concentration (IC50) in [1] came out at 1050 ± 130 µM.
Regarding `N=C(N)Nc1cccc(CO)c1` [3-HPG, [3-(hydroxymethyl)phenyl]guanidine], in data set [3] (10 mM phosphate buffer pH 7.4, 37 °C, * no area decrease detected in HPLC after 2 h), the “Half-lives, pH 7.4 buffer” value was “stable ^*”. Further, the “Half-lives, HeLa cell homogenates” value in data set [7] is listed as “stable ^*”. The “Effective permeability (Peff), rat jejunum” value in data set [8] was “very low”. Also, the “remaining in donor solution after 1 h” value in [5] is greater than 95%. In addition, the “Half-lives, Caco-2 cell homogenates” value in data set [9] is listed as “stable ^*”. Further, the “Half-lives, pH 6 buffer” value in data set [6] is “stable ^*”.
For `CC(C)[C@H](N)C(=O)OCC(CO)OCn1cnc2c(=O)nc(N)[nH]c21` (stereo partly drawn) [valganciclovir], the oral bioavailability entry in data set [2] is “more than 50%”.
Regarding `CC1CNc2c(cccc2S(=O)(=O)N[C@@H](CCCNC(=N)N)C(=O)N2CC[C@@H](C)C[C@@H]2C(=O)O)C1` (stereo partly drawn) [argatroban], the oral bioavailability result in data set [2] (in vivo, po) is reported as “low oral bioavailability”.
With “D-Valine [3-[(aminoiminomethyl)amino]phenyl]methyl ester [D-Val-3-HPG]”, the “Apparent apical-to-basolateral permeability coefficient (Papp)” value in [10] is “no transport”. Also, the “Stability in apical side during Caco-2 permeability study” value in [10] (percentage of ester form in donor solution at 120 min) amounted to 98.8 ± 0.1%.
As for `NC(N)=Nc1cccc(COC(=O)[C@@H](N)Cc2ccccc2)c1` [Phe-3-HPG, L-Phenylalnine [3-[(aminoiminomethyl)amino]phenyl]methyl ester], the “remaining in donor solution after 1 h” value in data set [5] is on record as greater than 80%. Moreover, the “Apparent apical-to-basolateral permeability coefficient (Papp)” value in data set [10] is listed as “didn’t show significantly different permeability than 3-HPG”. The “Half-lives, pH 6 buffer” value in [6] is on record as “stable ^**”.
`CC(C)[C@H](N)C(=O)OCc1ccccc1` [Val-OBz, L-valine benzyl ester hydrochloride]: the IC50 in data set [1] was determined as 390 ± 40 µM.

B1: hVACVase (Homo sapiens) (protein)
chain: SVTSAKVAVNGVQLHYQQTGEGDHAVLLLPGMLGSGETDFGPQLKNLNKKLFTVVAWDPRGYGHSRPPDRDFPADFFERDAKDAVDLMKALKFKKVSLLGWSDGGITALIAAAKYPSYIHKMVIWGANAYVTDEDSMIYEGIRDVSKWSERTRKPLEALYGYDYFARTCEKWVDGIRQFKHLPDGNICRHLLPRVQCPALIVHGEKDPLVPRFHADFIHKHVKGSRLHLMPEGKHNLHLRFADEFNKLAEDFLQ
As for B1, the Km came out at 68 ± 4 µM in data set [11], 46 ± 5 µM in data set [12], 9.0 ± 1.2 µM in data set [13] and 207 ± 16 µM in [14]. Moreover, the maximal velocity (Vmax) in data set [11] was determined as 120 µmol/min/mg; in [12], 321 µmol/min/mg; in [13], 30 µmol/min/mg; in data set [14], 718 µmol/min/mg. Further, the kcat in data set [11] turned out to be 58 ± 1 s⁻¹; in [12], 154 ± 4 s⁻¹; in [13] it was 14 ± 1 s⁻¹; in data set [14] it was 345 ± 8 s⁻¹. For the same molecule, the kcat/Km in [11] came out at 850000 ± 66000 M⁻¹ s⁻¹; in [12], 3.37e+06 ± 460000 M⁻¹ s⁻¹; in data set [13], 1.58e+06 ± 260000 M⁻¹ s⁻¹; in data set [14], 1.66e+06 ± 160000 M⁻¹ s⁻¹.
